The results in this text go back to ChEMBL document CHEMBL1759954, “Synthesis of some novel 3-(1-(1-substitutedpiperidin-4-yl)-1H-1,2,3-triazol-4-yl)-5-substituted phenyl-1,2,4-oxadiazoles as antifungal agents” (2011).

SMILES strings stand for the structures. Converted amounts (≈) assume the structure as drawn. The source made the active and inactive calls. The rule behind the calls is not given here.

The subject of assay [1] is Cryptococcus neoformans. Briefly: Antifungal activity against Cryptococcus neoformans up to 200 ug/ml. In kind it is functional, organism-based. In short, it runs like this:
(§1)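 In vitro MIC determination by standard agar method, cited from earlier work; fungal strains tested were Candida albicans, Fusarium oxysporum, Aspergillus flavus, Aspergillus niger and Cryptococcus neoformans, with miconazole and fluconazole run as reference standards.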

The subject of a further assay is Candida albicans. Briefly: Antifungal activity against Candida albicans. The format is functional. In short, it runs like this: as §1
Assay [2] relates to Fusarium oxysporum. Briefly: Antifungal activity against Fusarium oxysporum. The format is functional. A digest of the protocol:
as §1

Assay [3] has as its system Aspergillus niger. Briefly: Antifungal activity against Aspergillus niger up to 200 ug/ml. The format is functional, organism-based. A digest of the protocol:
as §1

The subject of assay [4] is Aspergillus flavus. Briefly: Antifungal activity against Aspergillus flavus. In kind it is functional. A digest of the protocol:
as §1

Assay [5] relates to Aspergillus niger. Briefly: Antifungal activity against Aspergillus niger. The format is functional. A digest of the protocol:
as §1

The subject of assay [6] is Cryptococcus neoformans. Briefly: Antifungal activity against Cryptococcus neoformans. In kind it is functional. In short, it runs like this: as §1
For assay [7], the system named is Fusarium oxysporum. Briefly: Antifungal activity against Fusarium oxysporum up to 200 ug/ml. The format is functional, organism-based. A digest of the protocol: as §1
The subject of assay [8] is Aspergillus flavus. Briefly: Antifungal activity against Aspergillus flavus up to 200 ug/ml. In kind it is functional, organism-based. A digest of the protocol: as §1

The term MIC denotes the lowest concentration that inhibits growth of the organism. Read a high MIC as weaker potency. Consider `CCC(=O)N1CCC(n2cc(-c3noc(-c4ccccc4)n3)nn2)CC1`, for which the outcome in the assay with Cryptococcus neoformans [1] and in the assay on Aspergillus niger [3] was inactive. For the same compound, the figures for the MIC against Candida albicans, in the assay on Fusarium oxysporum [2] and against Aspergillus flavus [4] were 50 µg/mL (≈ 142 µM), 60 µg/mL (≈ 170 µM) and 30 µg/mL (≈ 85.1 µM), respectively.
Regarding `CCCC(=O)N1CCC(n2cc(-c3noc(-c4ccccc4)n3)nn2)CC1`, the MIC came to 90 µg/mL (≈ 246 µM) against Candida albicans; 100 µg/mL (≈ 273 µM) in the assay on Fusarium oxysporum [2]; 47.5 µg/mL (≈ 130 µM) with Aspergillus niger [5]; 35 µg/mL (≈ 95.5 µM) with Aspergillus flavus [4]; 150 µg/mL (≈ 409 µM) against Cryptococcus neoformans [6].
For the compound `c1ccc(CN2CCC(n3cc(-c4noc(-c5ccccc5)n4)nn3)CC2)cc1`, the MIC with Candida albicans was determined as 50 µg/mL (≈ 129 µM); with Fusarium oxysporum [2], 65 µg/mL (≈ 168 µM); with Aspergillus niger [5] it was 150 µg/mL (≈ 388 µM); against Aspergillus flavus [4], 50 µg/mL (≈ 129 µM); with Cryptococcus neoformans [6] it was 70 µg/mL (≈ 181 µM).
For the compound `O=C(c1ccc(Cl)cc1)N1CCC(n2cc(-c3noc(-c4ccccc4)n3)nn2)CC1`, the MIC was found to be 45 µg/mL (≈ 103 µM) in the assay on Candida albicans; 40 µg/mL (≈ 92 µM) in the assay on Fusarium oxysporum [2]; 42.5 µg/mL (≈ 97.7 µM) in the assay with Aspergillus niger [5]; 40 µg/mL (≈ 92 µM) in the assay on Aspergillus flavus [4]; 45 µg/mL (≈ 103 µM) in the assay with Cryptococcus neoformans [6].
For the compound `CCN1CCC(n2cc(-c3noc(-c4ccc(Cl)cc4)n3)nn2)CC1`, the MIC against Candida albicans came out at 70 µg/mL (≈ 195 µM); with Fusarium oxysporum [2] it was 80 µg/mL (≈ 223 µM); against Aspergillus niger [5], 40 µg/mL (≈ 111 µM); against Aspergillus flavus [4] it was 35 µg/mL (≈ 97.5 µM); with Cryptococcus neoformans [6], 100 µg/mL (≈ 279 µM).
With `CC(=O)N1CCC(n2cc(-c3noc(-c4ccc(Cl)cc4)n3)nn2)CC1`, the result in the assay with Cryptococcus neoformans [1] was inactive. Further, the minimum inhibitory concentration (MIC) was 40 µg/mL (≈ 107 µM) in the assay with Candida albicans, 30 µg/mL (≈ 80.5 µM) with Fusarium oxysporum [2], 70 µg/mL (≈ 188 µM) against Aspergillus niger [5] and 150 µg/mL (≈ 402 µM) in the assay on Aspergillus flavus [4].
In the case of `O=C(c1ccccc1)N1CCC(n2cc(-c3noc(-c4ccccc4)n3)nn2)CC1`, the MIC in the assay with Candida albicans is 90 µg/mL (≈ 225 µM); with Aspergillus flavus [4], 65 µg/mL (≈ 162 µM); in the assay on Cryptococcus neoformans [6], 100 µg/mL (≈ 250 µM). The result in the assay with Fusarium oxysporum [7] and in the assay with Aspergillus niger [3] was inactive.
As for `CC(=O)N1CCC(n2cc(-c3noc(-c4ccccc4)n3)nn2)CC1`, the result in the assay on Aspergillus flavus [8] and in the assay with Cryptococcus neoformans [1] was inactive. The MIC in the assay on Candida albicans came to 35 µg/mL (≈ 103 µM); in the assay with Fusarium oxysporum [2], 35 µg/mL (≈ 103 µM); with Aspergillus niger [5] it was 95 µg/mL (≈ 281 µM).
In the case of `CCC(=O)N1CCC(n2cc(-c3noc(-c4ccc(Cl)cc4)n3)nn2)CC1`, in the assay with Cryptococcus neoformans [1], the result was inactive. Moreover, the MIC against Candida albicans came to 35 µg/mL (≈ 90.5 µM); in the assay on Fusarium oxysporum [2], 40 µg/mL (≈ 103 µM); against Aspergillus niger [5], 100 µg/mL (≈ 259 µM); against Aspergillus flavus [4] it was 30 µg/mL (≈ 77.6 µM).
As for `O=C(c1ccccc1)N1CCC(n2cc(-c3noc(-c4ccc(Cl)cc4)n3)nn2)CC1`, the MIC against Candida albicans was determined as 75 µg/mL (≈ 172 µM); against Fusarium oxysporum [2] it was 85 µg/mL (≈ 195 µM); against Aspergillus flavus [4], 65 µg/mL (≈ 149 µM); with Cryptococcus neoformans [6], 100 µg/mL (≈ 230 µM). Besides, the outcome with Aspergillus niger [3] was inactive.
Regarding `OC(Cn1cncn1)(Cn1cncn1)c1ccc(F)cc1F` [FLUCONAZOLE], the MIC with Candida albicans amounted to 5 µg/mL (≈ 16.3 µM); against Fusarium oxysporum [2], 5 µg/mL (≈ 16.3 µM); against Aspergillus niger [5], 10 µg/mL (≈ 32.7 µM); against Aspergillus flavus [4], 5 µg/mL (≈ 16.3 µM); against Cryptococcus neoformans [6] it was 5 µg/mL (≈ 16.3 µM).
For the compound `CS(=O)(=O)N1CCC(n2cc(-c3noc(-c4ccc(Cl)cc4)n3)nn2)CC1`, the minimum inhibitory concentration (MIC) against Candida albicans stood at 30 µg/mL (≈ 73.4 µM); with Fusarium oxysporum [2], 35 µg/mL (≈ 85.6 µM); in the assay with Aspergillus niger [5] it was 15 µg/mL (≈ 36.7 µM); in the assay on Aspergillus flavus [4], 15 µg/mL (≈ 36.7 µM); in the assay on Cryptococcus neoformans [6] it was 40 µg/mL (≈ 97.8 µM).
For `c1ccc(-c2nc(-c3cn(C4CCNCC4)nn3)no2)cc1`, the MIC came out at 60 µg/mL (≈ 202 µM) with Candida albicans; 100 µg/mL (≈ 337 µM) with Fusarium oxysporum [2]; 100 µg/mL (≈ 337 µM) against Aspergillus niger [5]; 50 µg/mL (≈ 169 µM) in the assay with Aspergillus flavus [4]; 90 µg/mL (≈ 304 µM) against Cryptococcus neoformans [6].
With `CS(=O)(=O)N1CCC(n2cc(-c3noc(-c4ccccc4)n3)nn2)CC1`, the MIC amounted to 50 µg/mL (≈ 134 µM) with Candida albicans; 30 µg/mL (≈ 80.1 µM) against Fusarium oxysporum [2]; 40 µg/mL (≈ 107 µM) with Aspergillus niger [5]; 40 µg/mL (≈ 107 µM) against Aspergillus flavus [4]; 25 µg/mL (≈ 66.8 µM) against Cryptococcus neoformans [6].
`CC(C)(C)OC(=O)N1CCC(n2cc(-c3noc(-c4ccccc4)n3)nn2)CC1`: the minimal inhibitory concentration (MIC) worked out at 80 µg/mL (≈ 202 µM) against Candida albicans, 100 µg/mL (≈ 252 µM) against Aspergillus niger [5], 85 µg/mL (≈ 214 µM) against Aspergillus flavus [4] and 120 µg/mL (≈ 303 µM) against Cryptococcus neoformans [6]. Moreover, the result with Fusarium oxysporum [7] was inactive.
As to `CN1CCC(n2cc(-c3noc(-c4ccc(Cl)cc4)n3)nn2)CC1`, the result in the assay on Cryptococcus neoformans [1] was inactive. Further, the MIC with Candida albicans worked out at 35 µg/mL (≈ 102 µM); with Fusarium oxysporum [2] it was 50 µg/mL (≈ 145 µM); against Aspergillus niger [5], 15 µg/mL (≈ 43.5 µM); against Aspergillus flavus [4], 15 µg/mL (≈ 43.5 µM).
As for `Cc1ccc(S(=O)(=O)N2CCC(n3cc(-c4noc(-c5ccccc5)n4)nn3)CC2)cc1`, the MIC turned out to be 60 µg/mL (≈ 133 µM) with Candida albicans; 70 µg/mL (≈ 155 µM) against Fusarium oxysporum [2]; 37.5 µg/mL (≈ 83.2 µM) in the assay on Aspergillus niger [5]; 45 µg/mL (≈ 99.9 µM) in the assay on Aspergillus flavus [4]; 40 µg/mL (≈ 88.8 µM) against Cryptococcus neoformans [6].
For the compound `CN1CCC(n2cc(-c3noc(-c4ccccc4)n3)nn2)CC1`, the outcome in the assay with Cryptococcus neoformans [1] and in the assay with Aspergillus niger [3] was inactive. The MIC was found to be 50 µg/mL (≈ 161 µM) in the assay on Candida albicans, 60 µg/mL (≈ 193 µM) against Fusarium oxysporum [2] and 30 µg/mL (≈ 96.7 µM) in the assay with Aspergillus flavus [4].
With `CCN1CCC(n2cc(-c3noc(-c4ccccc4)n3)nn2)CC1`, the MIC in the assay with Candida albicans turned out to be 90 µg/mL (≈ 277 µM); in the assay with Fusarium oxysporum [2], 100 µg/mL (≈ 308 µM); in the assay with Aspergillus niger [5], 47.5 µg/mL (≈ 146 µM); with Aspergillus flavus [4], 35 µg/mL (≈ 108 µM); against Cryptococcus neoformans [6], 150 µg/mL (≈ 462 µM).
In the case of `Clc1ccc(COC(Cn2ccnc2)c2ccc(Cl)cc2Cl)c(Cl)c1` (stereo not given) [MICONAZOLE], the MIC amounted to 25 µg/mL (≈ 60.1 µM) against Candida albicans; 25 µg/mL (≈ 60.1 µM) against Fusarium oxysporum [2]; 12.5 µg/mL (≈ 30 µM) against Aspergillus niger [5]; 12.5 µg/mL (≈ 30 µM) with Aspergillus flavus [4]; 25 µg/mL (≈ 60.1 µM) in the assay on Cryptococcus neoformans [6].
